Assay outcomes deposited in PubChem BioAssay by Sanford-Burnham Center for Chemical Genomics.
In the library only some 0.77% were active in any assay of this set; here they are far more common.
mIAP block: inhibitors of mouse IAP, primary screen, biochemical, luminescence, uHTS. purified mouse IAP, CDP-Star luminescence, 30 min. AID 2806, 2010. intestinal alkaline phosphatase [Mus musculus]. inhibition, % at 10 µM. 330,000 compounds, 0.2% hits;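 active = inhibition of at least 40% at 10 µM in the primary screen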;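 also: plate controls were DMSO with enzyme for no effect and no enzyme wells for full effect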
hIAP inh: human IAP inhibitors, primary screen, biochemical, luminescence, uHTS; purified IAP, CDP-Star luminescence, 30 min; inhibition, % at 10 µM; 330,000 compounds, 0.12% hits;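 active = inhibition reaching a set limit with compound at 10 µM in the primary screen, cut at about 35% in these data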;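 also: plate controls were DMSO wells with enzyme for no effect and no-enzyme buffer wells for full effect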
Target sequence (P09923 whole entry, looked up): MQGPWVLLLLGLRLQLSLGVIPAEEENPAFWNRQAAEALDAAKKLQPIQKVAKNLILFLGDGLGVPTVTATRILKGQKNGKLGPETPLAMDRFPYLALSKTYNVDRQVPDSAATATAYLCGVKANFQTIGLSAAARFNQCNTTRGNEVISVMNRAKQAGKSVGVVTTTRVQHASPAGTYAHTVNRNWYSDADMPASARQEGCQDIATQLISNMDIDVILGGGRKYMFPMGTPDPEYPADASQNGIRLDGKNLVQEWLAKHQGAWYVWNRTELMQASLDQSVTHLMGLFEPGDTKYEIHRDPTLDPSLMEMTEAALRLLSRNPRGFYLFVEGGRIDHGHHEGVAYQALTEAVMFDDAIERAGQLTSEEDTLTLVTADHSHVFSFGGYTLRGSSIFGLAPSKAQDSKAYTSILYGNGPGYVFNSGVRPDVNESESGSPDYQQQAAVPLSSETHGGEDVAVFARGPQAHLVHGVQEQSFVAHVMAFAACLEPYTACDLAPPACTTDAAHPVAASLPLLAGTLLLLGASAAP
hIAP act: human IAP activators, primary screen, biochemical, luminescence, uHTS. Intestinal-type alkaline phosphatase (Homo sapiens), P09923. purified human IAP, CDP-Star luminescence, 30 min; stronger effect = higher value; 1 = vehicle-only enzyme, 0 = enzyme-free background. activation factor at 10 µM. 330,000 compounds, 0.16% hits. AID 2524, 2010;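 active = activation factor of the enzyme at least 2-fold when tested at 20 µM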
bIAP activator: bovine intestinal alkaline phosphatase activators, primary screen, biochemical, bovine IAP, CDP-star luminescence. 200,000 compounds, 0.17% hits. activation factor at 20 µM. purified bovine IAP, 30 min; stronger effect = higher value; fold of DMSO-control signal, blank-subtracted. alkaline phosphatase, intestinal [Bos taurus];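 active = activation factor of 2 or more at 20 µM, a signal rise over negative controls twice the positive control's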
mIAP activ: activators of mouse IAP, primary screen, biochemical, luminescence, uHTS; activation factor at 10 µM; intestinal alkaline phosphatase [Mus musculus]; AID 2805, 2010; muIAP, CDP-Star luminescence, 30 min; stronger effect = higher value; 1 = vehicle-only enzyme signal, 0 = enzyme-free wells; 330,000 compounds, 0.24% hits;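 active = activation factor of at least 2 at 20 µM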
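System: mouse IAP enzyme. Reagent: CDP-Star chemiluminescent phosphatase substrate. Benchmarks: DMSO wells, no-enzyme wells. Times: 30 min enzyme-substrate-compound incubation at room temperature. Detection: luminescence from enzymatic CDP-Star hydrolysis. Doses: test compounds delivered from DMSO solution.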
bIAP inh: bovine intestinal alkaline phosphatase inhibitors, primary screen, selectivity assay for TNAP inhibitor project, biochemical, bovine IAP, CDP-star luminescence | purified bovine IAP, 30 min | inhibition, % at 20 µM | 190,000 tested, under 10 active | AID 1019, 2008;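 active = over 50% inhibition of intestinal alkaline phosphatase at 20 µM in the single-dose screen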
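System: Purified bovine intestinal alkaline phosphatase (IAP) enzyme | Input: IAP diluted 1/65,000,000 in the well | Also added: CDP-star chemiluminescent phosphatase substrate, 30 µM final | Dosing: 20 µM single dose | Times: Enzyme reaction for 30 min at room temperature | Detection: Luminescence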
* hit, by the source's call; i = inactive; . = no result shown.

SMILES	mIAP block	hIAP inh	hIAP act	bIAP activator	mIAP activ	bIAP inh
Cc1csc2c(N3CCN(C(=O)NC(C)(C)C)CC3)ncnc12	1	2	0.97	.	0.99	.
COc1cccc(NCc2cc(=O)oc3cc(C)c(C(C)C)cc23)c1	-8	11	0.89	.	1.1	.
CC(C)(C)Sc1ccc([N+](=O)[O-])cc1C(=O)Nc1ccncc1	2	-16	1.2	.	0.98	.
CCCn1c(SCCc2ccccc2)nc2c1c(=O)[nH]c(=O)n2C	2	17	0.83	0.9	0.98	8
Cc1c(CCOC(=O)c2cccc([N+](=O)[O-])c2)sc[n+]1CC(=O)c1ccccc1	43*	15	0.85	0.4	0.57	.
Cc1cc(NC(=O)c2ccc(N3C(=O)CCC3=O)cc2)no1	-1	0	1	0.9	1	8
COc1cccc(CN2CCC(n3nccc3NC(=O)CCCc3ccccc3)CC2)c1O	-38	-63	1.6	.	1.4	.
O=C(NCCCN1CCOCC1)/C(=C/c1cccnc1)NC(=O)c1ccccc1	6	-7	1.1	1	0.94	-3
O=C(Nc1cccnc1)Nc1cc(Cl)cc(Cl)c1	-146	-2	1	1.1	2.5*	-6
COc1ccc(Cl)cc1NC(=O)C/C(C)=N/NC(=O)COc1ccc(C)cc1	4	4	0.96	.	0.96	.
Cc1ccc(N/C(N)=N/c2nc(CSc3nnc(C)s3)cc(=O)[nH]2)c(C)c1	-8	-67	1.7	2.1*	1.1	-111
Cc1ccccc1/C(N)=N/OC(=O)c1cccs1	2	7	0.93	1	0.98	4
CN1CCN(c2nc3c(c(=O)n(C)c(=O)n3C)n2Cc2ccccc2F)CC1	-9	-25	1.2	.	1.1	.
O=C(CCn1cnnn1)NC1CCCN(Cc2ccccc2F)C1 (centres undefined)	3	-14	1.1	.	0.97	.
Cc1ccc(NC(=O)N/C=C/c2ccc(Cl)cc2)cc1	-131	-24	1.2	0.5	2.3*	.
C[C@H](CO)N1C[C@H](C)[C@H](CN(C)Cc2ccccc2)Oc2ccc(NC(=O)Nc3ccc(F)cc3)cc2C1=O	-120	-4	1	.	2.2*	.
O=C(CCCc1ccccc1)Nc1ccnn1C1CCN(Cc2ccccn2)CC1	-2	-18	1.2	.	1	.
Cc1cc(Cl)ccc1C(=O)C1CCCN(C(=O)c2cnn(C(C)C)c2)C1 (centres undefined)	1	8	0.92	.	0.99	.
Cc1nn(Cc2cccc(Oc3ccccc3)c2)c(C)c1NC(=O)NC12CC3CC(CC(C3)C1)C2	i	4	0.96	1	6.8*	0
Cc1csc2c(N3CCN(C(=O)Nc4ccc(Cl)c(Cl)c4)CC3)ncnc12	-139	-43	1.4	.	2.4*	.
COc1ccc(CCNC(=O)c2cc(-c3ccccc3O)n[nH]2)cc1OC	-91	6	0.94	2*	1.9	-104
O=S(=O)(Nc1ccc2c(c1)OCO2)c1ccc(Cl)cc1F	6	-2	1	.	0.94	.
CCOC(=O)c1ccc(NC(=S)NC2CCCC2)cc1	-121	7	0.93	1	2.2*	1
O=C(COc1ccc2ccc(=O)oc2c1)Nc1c(Cl)cccc1C(F)(F)F	-2	-11	1.1	.	1	.
COc1cc(NC(=S)NCCC(c2ccccc2)c2ccccc2)c(OC)cc1Cl	-248	1	0.99	1	3.5*	2
SMILES	mIAP block	hIAP inh	hIAP act	bIAP activator	mIAP activ	bIAP inh
O=C(COc1ccc(Cl)cc1)NNC(=O)C(=O)NC1CCCCC1	31	-46	1.5	.	0.69	.
COc1ccc(NC(=O)N(C)C[C@H]2Oc3ccc(NC(=O)Nc4ccc(C(F)(F)F)cc4)cc3C(=O)N([C@H](C)CO)C[C@@H]2C)cc1	-110	13	0.87	.	2.1*	.
CC1CCCCC1NC(=S)Nc1cccc(S(=O)(=O)N(C)C)c1 (centres undefined)	-192	-12	1.1	0.8	2.9*	24
CCc1ccccc1NC(=S)NCCSc1ccc(Cl)cc1	-102	19	0.81	0.5	2*	.
CCn1c(SCc2nc3ccccc3[nH]2)nnc1-c1ccccc1OC	2	13	0.87	2.3*	0.98	-133
O=C(CN1C(=O)C(=O)N(Cc2ccccc2)C1=O)c1ccc[nH]1	0	20	0.8	.	1	.
O=C(Nc1cc(Cl)ccc1-n1cncn1)c1cc(F)c(F)c(F)c1F	2	-2	1	.	0.98	.
O=C(COC(=O)c1ccc(S(=O)(=O)NCc2ccco2)cc1)Nc1ccccc1OC(F)F	10	-6	1.1	2.4*	0.9	-136
COc1ccc(CNC(=O)CSCc2cnn(-c3ccccc3)c2-n2cccc2)cc1	-5	-15	1.1	2.5*	1	-146
CCOC(=O)/C(=N/Nc1ccccc1)c1csc(Nc2ccccc2)n1	17	1	0.99	0.7	0.83	33
CCc1ccccc1NC(=O)NC1CC2CCC(C1)N2Cc1cccs1 (centres undefined)	-22	-4	1	1.2	1.2	-17
Cc1ccc(S(=O)(=O)N2C[C@@H]3[C@H]4CC[C@H](C4)[C@@H]3[C@@H](C)[C@@H]2c2ccn(Cc3ccccc3)c2)cc1	-16	.	.	.	1.1	.
Cc1ccccc1Cn1nc(C)c(NC(=O)C2c3ccccc3Oc3ccccc32)c1C	-349	-6	1.1	1	4.5*	2
O=C(Nc1ccc(Br)cc1)Nc1ccccc1Cl	-100	-9	1.1	.	2*	.
CCOc1ccc(NC(=O)CCC(=O)NNC(=O)COc2ccc(C)cc2Br)cc1	49*	-96	2	.	0.51	.
O=C(O)c1ccccc1Nc1ccc([N+](=O)[O-])c2nonc12	11	14	0.86	.	0.89	.
Cc1cc(Cl)ccc1NC(=O)C(=O)N/N=C/c1ccc2c(c1)OCO2	3	-11	1.1	.	0.97	.
NS(=O)(=O)c1ccc(N2N=C(c3ccccc3)CC2c2ccc(F)cc2)cc1 (centres undefined)	-108	-21	1.2	1.4	2.1*	-41
COc1ccc(C)cc1NC(=O)c1cccc(C(=O)Nc2cc(C)ccc2OC)n1	8	15	0.85	.	0.92	.
